Measurements taken from ChEMBL document CHEMBL2407068, “Tropolones as lead-like natural products: the development of potent and selective histone deacetylase inhibitors” (ACS Med Chem Lett, 2013).

Key:
[1] = Cytotoxicity against HDF after 72 hrs by MTS assay; conditions: human, HDF cells
Homo sapiens [2] = organism: Homo sapiens; experiment: Selectivity ratio of Ki for human recombinant HDAC1 to Ki for human recombinant HDAC2
Liver = experiment: Half life in mouse liver microsomes assessed as gluconoride formation at 0.4 ug/mL by HPLC-MS analysis in presence of UDPGA; format: ADME, Microsome
Outline: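 Mouse liver microsome incubation run for phase II conjugation, with UDPGA added. Half-life was determined, and the glucuronide conjugate was detected by mass spectrometry.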

Homo sapiens [3] = organism: Homo sapiens; experiment: Selectivity ratio of Ki for human recombinant HDAC5 to Ki for human recombinant HDAC2
Histone deacetylase 2 = Histone deacetylase 2 (Homo sapiens, UniProt Q92769); experiment: Inhibition of human recombinant HDAC2 by Michaelis-Menten equation analysis
Histone deacetylase 5 = Histone deacetylase 5 (Homo sapiens, UniProt Q9UQL6); experiment: Inhibition of human recombinant HDAC5 by Michaelis-Menten equation analysis
HuT78 = experiment: Cytotoxicity against human HUT78 cells after 72 hrs by MTS assay; format: functional; conditions: HuT78, 72 h
Histone deacetylase 1 = Histone deacetylase 1 (Homo sapiens, UniProt Q13547); experiment: Inhibition of human recombinant HDAC1 by Michaelis-Menten equation analysis
HCT-116 = experiment: Cytotoxicity against human HCT116 cells after 72 hrs by MTS assay; format: functional; conditions: HCT-116, 72 h
Histone deacetylase 4 = Histone deacetylase 4 (Homo sapiens, UniProt P56524); experiment: Inhibition of human recombinant HDAC4 by Michaelis-Menten equation analysis
BXPC-3 = experiment: Cytotoxicity against human BxPC3 cells after 72 hrs by MTS assay; format: functional; conditions: BXPC-3, 72 h
Histone deacetylase 8 [4] = molecular target: T1, Histone deacetylase 8 (Homo sapiens, UniProt Q9BY41); experiment: Inhibition of human recombinant HDAC8 by Michaelis-Menten equation analysis
T1 sequence (Q9BY41 whole entry): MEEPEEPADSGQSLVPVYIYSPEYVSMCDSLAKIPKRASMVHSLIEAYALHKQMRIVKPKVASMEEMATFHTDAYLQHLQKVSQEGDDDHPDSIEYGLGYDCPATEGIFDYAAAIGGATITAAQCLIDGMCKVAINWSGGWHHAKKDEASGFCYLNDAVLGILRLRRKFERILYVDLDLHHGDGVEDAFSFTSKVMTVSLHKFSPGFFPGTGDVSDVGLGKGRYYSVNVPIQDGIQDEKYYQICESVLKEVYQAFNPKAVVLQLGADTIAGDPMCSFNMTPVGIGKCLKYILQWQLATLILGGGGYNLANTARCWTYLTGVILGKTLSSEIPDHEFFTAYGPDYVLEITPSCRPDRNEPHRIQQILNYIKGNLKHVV

Homo sapiens [5] = organism: Homo sapiens; experiment: Selectivity ratio of Ki for human recombinant HDAC4 to Ki for human recombinant HDAC2
Homo sapiens [6] = organism: Homo sapiens; experiment: Selectivity ratio of Ki for human recombinant HDAC6 to Ki for human recombinant HDAC2
Homo sapiens [7] = organism: Homo sapiens; experiment: Selectivity ratio of Ki for human recombinant HDAC8 to Ki for human recombinant HDAC2
Jurkat = experiment: Cytotoxicity against human Jurkat cells after 72 hrs by MTS assay; format: functional
[8] = molecular target: T2, Protein deacetylase HDAC6 (Homo sapiens, UniProt Q9UBN7); experiment: Inhibition of human recombinant HDAC6 by Michaelis-Menten equation analysis
T2 sequence (Q9UBN7 whole entry): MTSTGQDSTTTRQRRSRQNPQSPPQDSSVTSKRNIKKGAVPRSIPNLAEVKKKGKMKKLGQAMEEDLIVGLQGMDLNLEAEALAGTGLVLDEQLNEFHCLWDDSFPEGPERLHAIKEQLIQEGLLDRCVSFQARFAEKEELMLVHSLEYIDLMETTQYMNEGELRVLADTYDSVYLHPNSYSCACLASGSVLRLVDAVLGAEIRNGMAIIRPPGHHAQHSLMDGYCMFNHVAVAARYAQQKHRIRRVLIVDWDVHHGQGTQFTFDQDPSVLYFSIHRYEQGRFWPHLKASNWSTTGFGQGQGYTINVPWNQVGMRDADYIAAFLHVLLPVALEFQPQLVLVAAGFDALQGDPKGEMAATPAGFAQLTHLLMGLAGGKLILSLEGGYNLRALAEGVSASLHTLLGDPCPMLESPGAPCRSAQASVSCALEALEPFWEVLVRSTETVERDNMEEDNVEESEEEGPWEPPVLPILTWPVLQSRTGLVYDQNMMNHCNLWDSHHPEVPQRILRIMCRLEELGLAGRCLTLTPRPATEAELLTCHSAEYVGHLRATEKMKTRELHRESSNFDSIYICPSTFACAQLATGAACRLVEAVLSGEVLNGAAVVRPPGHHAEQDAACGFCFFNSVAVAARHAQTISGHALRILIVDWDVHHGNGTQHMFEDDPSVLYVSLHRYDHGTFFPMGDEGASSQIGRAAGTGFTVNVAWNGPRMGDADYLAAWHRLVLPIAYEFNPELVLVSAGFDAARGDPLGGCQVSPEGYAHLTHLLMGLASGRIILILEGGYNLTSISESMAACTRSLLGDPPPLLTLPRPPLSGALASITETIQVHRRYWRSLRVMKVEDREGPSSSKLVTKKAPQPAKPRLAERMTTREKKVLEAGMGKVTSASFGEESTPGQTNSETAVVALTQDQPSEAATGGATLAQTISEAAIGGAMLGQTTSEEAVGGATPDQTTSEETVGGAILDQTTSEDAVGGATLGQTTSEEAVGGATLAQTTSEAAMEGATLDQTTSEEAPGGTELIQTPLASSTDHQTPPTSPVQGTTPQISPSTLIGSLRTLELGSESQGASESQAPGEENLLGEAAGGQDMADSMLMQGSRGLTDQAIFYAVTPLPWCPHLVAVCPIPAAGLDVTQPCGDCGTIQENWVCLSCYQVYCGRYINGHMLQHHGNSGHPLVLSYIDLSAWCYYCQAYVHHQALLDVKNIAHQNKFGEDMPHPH

[9] = Half life in mouse liver microsomes at 0.4 ug/mL by HPLC-MS analysis in presence of NADPH; format: ADME, Microsome
Histone deacetylase 8 [10] = molecular target: T1, Histone deacetylase 8; experiment: Competitive inhibition of human recombinant HDAC8 by Michaelis-Menten equation analysis

Sequence of Histone deacetylase 1 (Q13547 whole entry): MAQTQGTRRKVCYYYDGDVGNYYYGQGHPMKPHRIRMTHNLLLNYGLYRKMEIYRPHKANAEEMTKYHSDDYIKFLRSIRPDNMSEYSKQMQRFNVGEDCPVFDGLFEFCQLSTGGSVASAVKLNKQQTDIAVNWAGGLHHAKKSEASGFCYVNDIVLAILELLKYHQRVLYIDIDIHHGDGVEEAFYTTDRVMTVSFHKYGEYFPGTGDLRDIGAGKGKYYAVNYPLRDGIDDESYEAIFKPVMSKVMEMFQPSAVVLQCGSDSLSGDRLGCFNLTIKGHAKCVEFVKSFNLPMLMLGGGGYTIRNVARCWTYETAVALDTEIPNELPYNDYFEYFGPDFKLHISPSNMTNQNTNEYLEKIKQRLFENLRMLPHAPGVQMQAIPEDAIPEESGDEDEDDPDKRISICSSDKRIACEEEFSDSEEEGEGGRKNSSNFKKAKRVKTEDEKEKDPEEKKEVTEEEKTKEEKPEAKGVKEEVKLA
Sequence of Histone deacetylase 4 (P56524 whole entry): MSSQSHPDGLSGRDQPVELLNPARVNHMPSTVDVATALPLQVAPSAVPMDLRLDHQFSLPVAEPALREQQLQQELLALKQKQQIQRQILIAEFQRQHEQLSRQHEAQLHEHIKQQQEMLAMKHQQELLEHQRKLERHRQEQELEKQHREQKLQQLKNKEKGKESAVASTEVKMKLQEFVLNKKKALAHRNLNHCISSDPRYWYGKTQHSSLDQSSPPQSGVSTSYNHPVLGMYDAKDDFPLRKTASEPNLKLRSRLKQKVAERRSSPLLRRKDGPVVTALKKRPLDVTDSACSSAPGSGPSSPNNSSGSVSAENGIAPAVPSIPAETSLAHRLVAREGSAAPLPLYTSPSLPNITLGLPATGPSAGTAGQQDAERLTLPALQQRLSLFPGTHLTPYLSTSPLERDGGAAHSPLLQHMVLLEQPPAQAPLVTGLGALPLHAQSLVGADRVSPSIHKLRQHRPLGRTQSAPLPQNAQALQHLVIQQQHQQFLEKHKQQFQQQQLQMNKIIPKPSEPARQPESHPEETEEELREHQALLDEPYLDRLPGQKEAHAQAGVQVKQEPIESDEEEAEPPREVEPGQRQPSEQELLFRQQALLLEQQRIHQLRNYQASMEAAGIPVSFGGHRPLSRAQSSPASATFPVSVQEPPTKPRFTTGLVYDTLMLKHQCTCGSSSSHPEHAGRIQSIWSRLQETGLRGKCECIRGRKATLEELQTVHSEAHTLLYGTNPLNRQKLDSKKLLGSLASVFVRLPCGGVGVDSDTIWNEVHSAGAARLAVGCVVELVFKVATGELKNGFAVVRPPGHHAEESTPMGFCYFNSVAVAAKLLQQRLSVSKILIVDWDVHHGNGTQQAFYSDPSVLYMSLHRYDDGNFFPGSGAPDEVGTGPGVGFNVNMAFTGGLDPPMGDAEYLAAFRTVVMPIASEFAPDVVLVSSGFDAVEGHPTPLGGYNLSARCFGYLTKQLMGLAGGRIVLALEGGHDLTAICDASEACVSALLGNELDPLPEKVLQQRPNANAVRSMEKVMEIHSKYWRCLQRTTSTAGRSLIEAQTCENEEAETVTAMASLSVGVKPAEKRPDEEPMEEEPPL
Sequence of Histone deacetylase 2 (Q92769 whole entry): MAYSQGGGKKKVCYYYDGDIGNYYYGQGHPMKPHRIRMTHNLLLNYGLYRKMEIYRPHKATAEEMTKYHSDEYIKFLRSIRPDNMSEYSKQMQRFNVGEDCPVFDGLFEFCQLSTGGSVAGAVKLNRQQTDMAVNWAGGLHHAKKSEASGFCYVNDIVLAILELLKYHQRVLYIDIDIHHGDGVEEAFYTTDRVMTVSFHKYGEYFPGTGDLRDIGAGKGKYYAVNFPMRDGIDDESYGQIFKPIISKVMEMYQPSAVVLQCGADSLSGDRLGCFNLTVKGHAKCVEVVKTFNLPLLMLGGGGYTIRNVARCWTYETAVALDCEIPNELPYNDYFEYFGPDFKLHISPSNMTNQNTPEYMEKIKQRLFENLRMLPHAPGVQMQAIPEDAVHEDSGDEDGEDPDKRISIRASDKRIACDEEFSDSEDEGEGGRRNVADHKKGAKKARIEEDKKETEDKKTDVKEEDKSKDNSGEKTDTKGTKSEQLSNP
Sequence of Histone deacetylase 5 (Q9UQL6 whole entry): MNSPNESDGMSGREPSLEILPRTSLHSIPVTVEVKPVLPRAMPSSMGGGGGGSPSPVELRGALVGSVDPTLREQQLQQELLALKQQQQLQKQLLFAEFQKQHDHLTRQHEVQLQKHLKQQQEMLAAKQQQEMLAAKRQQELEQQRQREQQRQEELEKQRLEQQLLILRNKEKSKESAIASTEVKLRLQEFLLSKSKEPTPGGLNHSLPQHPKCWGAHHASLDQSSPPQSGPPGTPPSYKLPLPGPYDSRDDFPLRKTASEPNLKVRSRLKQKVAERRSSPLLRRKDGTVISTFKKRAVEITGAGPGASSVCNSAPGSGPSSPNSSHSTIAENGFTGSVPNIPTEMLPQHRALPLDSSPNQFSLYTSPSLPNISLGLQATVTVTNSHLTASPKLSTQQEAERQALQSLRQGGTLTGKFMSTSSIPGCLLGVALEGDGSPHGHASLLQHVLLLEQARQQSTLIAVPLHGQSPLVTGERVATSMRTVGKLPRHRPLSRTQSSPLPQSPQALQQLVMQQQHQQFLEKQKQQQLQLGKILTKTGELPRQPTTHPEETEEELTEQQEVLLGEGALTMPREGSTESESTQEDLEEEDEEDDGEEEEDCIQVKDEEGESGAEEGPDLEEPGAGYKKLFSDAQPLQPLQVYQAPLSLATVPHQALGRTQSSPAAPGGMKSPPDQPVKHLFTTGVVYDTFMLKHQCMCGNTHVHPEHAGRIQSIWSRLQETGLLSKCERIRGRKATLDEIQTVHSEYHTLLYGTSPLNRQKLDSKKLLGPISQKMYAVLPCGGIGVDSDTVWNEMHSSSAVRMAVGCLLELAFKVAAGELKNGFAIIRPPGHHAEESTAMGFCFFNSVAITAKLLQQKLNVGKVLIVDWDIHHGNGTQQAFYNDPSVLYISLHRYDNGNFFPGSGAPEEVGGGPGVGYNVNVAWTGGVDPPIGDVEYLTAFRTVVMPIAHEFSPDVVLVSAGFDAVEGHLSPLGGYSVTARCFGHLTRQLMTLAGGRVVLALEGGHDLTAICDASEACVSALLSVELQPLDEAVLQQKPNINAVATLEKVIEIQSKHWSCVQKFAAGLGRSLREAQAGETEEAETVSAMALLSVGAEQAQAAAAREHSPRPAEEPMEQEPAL

Ratio Ki (Homo sapiens [2]) | t1/2 (Liver) [h] | Ratio Ki (Homo sapiens [3]) | Ki (Histone deacetylase 2) [nM] | Ki (Histone deacetylase 5) [nM] | Ki (Histone deacetylase 1) [nM] | Ki (Histone deacetylase 4) [nM] | Ki (Histone deacetylase 8 [4]) [nM] | Ratio Ki (Homo sapiens [5]) | Ratio Ki (Homo sapiens [6]) | Ratio Ki (Homo sapiens [7]) | Ki [8] [nM] | half-life at 0.4 ug/mL [9] [h] | Ki (Histone deacetylase 8 [10]) [nM] | Structure (SMILES) | GI50 at 72 h [1] [nM] | GI50 (HuT78) [nM] | GI50 (HCT-116) [nM] | GI50 (BXPC-3) [nM] | GI50 (Jurkat) [nM]
> 100 | > 1 | > 100 | 0.23 | > 2500 | > 2500 | > 20000 | 124 | > 100 | > 100 | > 100 | > 2500 | – | – | COc1ccc(-c2ccccc(O)c2=O)c(OC)c1OC | > 100000 | 4740 | 35000 | 21000 | 1860
– | > 1 | – | > 2500 | > 2500 | > 2500 | 11600 | 7.87 | – | – | – | > 2500 | – | – | COc1cccc(C(C)C)cc1=O | > 100000 | > 100000 | > 100000 | > 100000 | > 100000
> 100 | > 1 | > 100 | 0.04 | > 2500 | > 2500 | 990 | 123 | > 100 | > 100 | > 100 | > 2500 | – | – | O=c1cc(C2CCCC2)cccc1O | > 100000 | 11400 | > 100000 | 180000 | 6300
– | > 1 | – | 0.06 | > 2500 | > 2500 | 10900 | 1.47 | – | – | – | > 2500 | – | – | O=c1cc(-c2ccccc2)cccc1O | > 100000 | 4140 | 53400 | 18500 | 670
> 100 | > 1 | > 100 | 0.81 | > 2500 | > 2500 | > 20000 | 83.8 | > 100 | > 100 | > 100 | > 2500 | – | – | COc1ccc(-c2ccccc(O)c2=O)cc1 | > 100000 | 2870 | 57000 | 35900 | 620
– | > 1 | – | 0.22 | > 2500 | > 2500 | 6110 | 2.27 | – | – | – | > 2500 | – | – | CCC(C)c1cccc(O)c(=O)c1 (centres undefined) | > 100000 | 3250 | 26900 | 104000 | 590
> 100 | > 1 | > 100 | 0.42 | > 2500 | > 2500 | > 20000 | 811 | > 100 | > 100 | > 100 | > 2500 | – | – | COc1ccc(OC)c(-c2ccccc(O)c2=O)c1 | > 100000 | 3050 | 46600 | 14100 | 760
> 100 | > 1 | > 100 | 0.25 | > 2500 | > 2500 | > 20000 | 186 | > 100 | > 100 | > 100 | > 2500 | – | – | O=c1c(O)ccccc1-c1ccc2ccccc2c1 | 93100 | 4110 | 32100 | 17100 | 1150
– | > 1 | – | 0.26 | > 2500 | > 2500 | > 20000 | 1.09 | – | – | – | 527 | 1.55 | 0.53 | O=c1c(O)ccccc1-c1ccccc1 | 96500 | 7830 | 15200 | 29400 | 3330
– | > 1 | – | 0.12 | > 2500 | > 2500 | 8360 | 2.38 | – | – | – | > 2500 | – | – | COc1ccc(-c2cccc(O)c(=O)c2)cc1 | > 100000 | 8950 | 43700 | 91600 | 4620
– | – | – | – | – | – | – | – | – | – | – | – | 0.467 | – | O=C(CCCCCCC(=O)Nc1ccccc1)NO [VORINOSTAT] | 19000 | 2100 | 2500 | 5560 | 900
> 100 | > 1 | > 100 | 0.51 | > 2500 | > 2500 | 11200 | 266 | > 100 | > 100 | > 100 | > 2500 | – | – | COc1ccc(OC)c(-c2cccc(O)c(=O)c2)c1 | > 100000 | 17100 | > 100000 | 34800 | 5890
> 100 | > 1 | > 100 | 0.13 | > 2500 | > 2500 | 806 | 12.8 | > 100 | > 100 | > 100 | > 2500 | – | – | CC(C)(C)c1cccc(O)c(=O)c1 | > 100000 | 13100 | 62600 | 43000 | 4450

Structure (SMILES) | Ratio Ki (Homo sapiens [2]) | t1/2 (Liver) [h] | Ratio Ki (Homo sapiens [3]) | Ki (Histone deacetylase 2) [nM] | Ki (Histone deacetylase 5) [nM] | Ki (Histone deacetylase 1) [nM] | Ki (Histone deacetylase 4) [nM] | Ki (Histone deacetylase 8 [4]) [nM] | Ratio Ki (Homo sapiens [5]) | Ratio Ki (Homo sapiens [6]) | Ratio Ki (Homo sapiens [7]) | Ki [8] [nM] | half-life at 0.4 ug/mL [9] [h] | Ki (Histone deacetylase 8 [10]) [nM] | GI50 at 72 h [1] [nM] | GI50 (HuT78) [nM] | GI50 (HCT-116) [nM] | GI50 (BXPC-3) [nM] | GI50 (Jurkat) [nM]
CC(C)c1cccc(=O)c(O)c1 [HINOKITIOL] | – | > 1 | – | 15.4 | > 2500 | > 2500 | > 20000 | 178 | – | – | – | > 2500 | – | – | > 100000 | 4990 | 6920 | 19000 | 1100
